Source: PubChem BioAssay
Sampled rows, rich in hits. Any-hit rate of the full collection: about 3.5%.
MrgX1 antagonist = human MrgX1 receptor antagonism, primary screen; MRGX1-HEK293 calcium flux, Fluo-4, BAM8-22 antagonism; active compounds read low; B-score at 10 µM; AID 588676; 310,000 compounds, 1.3% hits;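 active = calcium-response B-score plate-corrected more than 3 library SD below zero, starting fluorescence within 5 deviations, no agonist response on first addition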;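 also: peak minus trough fluorescence over baseline after final BAM8-22 challenge near maximal dose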
Target sequence (Q96LB2 whole entry, looked up): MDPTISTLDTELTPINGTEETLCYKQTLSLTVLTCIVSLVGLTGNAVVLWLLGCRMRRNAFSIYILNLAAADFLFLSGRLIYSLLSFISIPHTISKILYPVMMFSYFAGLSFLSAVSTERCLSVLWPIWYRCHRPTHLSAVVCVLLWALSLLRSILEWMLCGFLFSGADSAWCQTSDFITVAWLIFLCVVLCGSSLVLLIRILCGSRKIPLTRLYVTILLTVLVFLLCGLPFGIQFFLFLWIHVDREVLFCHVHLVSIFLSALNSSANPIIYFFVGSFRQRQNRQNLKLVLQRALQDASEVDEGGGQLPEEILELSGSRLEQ
MrgX1 ag = activates human MrgX1 receptor signaling; 310,000 compounds, 0.44% hits; MrgX1-HEK293 cells, Fluo-4 calcium fluorescence, agonist mode; active compounds read high; Q96LB2; B-score at 10 µM;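 active = calcium response B-score plate-corrected fluorescence ratio at least 3 library SD, with starting fluorescence B-score inside 5 SD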
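times = overnight plating, then 30 min 37 °C plus 30 min room-temperature dye loading | assay system = stable human MrgX1 HEK293 cell line | input = fifteen thousand cells per well | signal = kinetic calcium dye fluorescence, Fluo-4 NW | dosing = compound delivered in addition one of three | read-out = B-scored fluorescence response ratio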
RGS4 inh = human RGS4 inhibition; AID 463165; P49798; HEK293 M3R/RGS4 inducible, Fluo-4 calcium flux; active compounds read high; triggered by carbachol at its EC20; B-score at 10 µM; 310,000 compounds, 0.45% hits;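 active = B-score, a plate-corrected calcium signal, over three deviations above library mean, with baseline fluorescence within five deviations of library mean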;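 also: RGS4 expression induced by doxycycline in cells with stable M3 receptor; B-score is computed from the integrated fluorescence ratio over baseline after carbachol; higher B-score means a larger calcium signal and so more RGS4 inhibition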
MrgX1 allo act = human MrgX1 positive allosteric modulation, primary screen; B-score at 10 µM; 310,000 compounds, 0.63% hits; MrgX1-HEK293, Fluo-4 calcium flux, FDSS; active compounds read high; Q96LB2;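 active = plate-corrected calcium response at least 3 library SD above typical, normal starting fluorescence, not activating the receptor alone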;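 also: compound read alongside a low EC10 to EC30 dose of BAM8-22 agonist; peak minus trough fluorescence over baseline measured at the second addition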
RGS4 pot = potentiators or activators of RGS4 | HEK293 M3R/inducible RGS4, carbachol calcium flux Fluo4; active compounds read low | B-score at 10 µM | 310,000 compounds, 0.92% hits | AID 463111;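 active = B-score of the integrated calcium signal more than 4 SD below the library mean, with starting fluorescence not abnormally high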;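 also: negative B-score means reduced calcium response which marks RGS4 activation or potentiation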
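Detection: kinetic calcium fluorescence imaging with Fluo4-AM dye, 2 µM / Material: HEK293 cells with stable M3R and inducible RGS4 / Schedule: recording 10 s baseline at 1 Hz, 100 s post-agonist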
The depositor's hits bear a star.

CC(CS(=O)(=O)c1ccccc1[N+](=O)[O-])N1CCOCC1 (stereo not given) was read as MrgX1 antagonist inactive, MrgX1 ag inactive, RGS4 inh inactive, MrgX1 allo act inactive and RGS4 pot inactive.
`Cc1nc2ccccc2c(=O)n1CCN1CCOCC1` gave MrgX1 antagonist inactive, MrgX1 ag inactive, RGS4 inh inactive, MrgX1 allo act inactive and RGS4 pot -7.4*.
For CCC(C)C(NC(=O)c1ccc(Cl)cc1Cl)C(=O)O (stereo not given) the results were MrgX1 antagonist inactive, MrgX1 ag inactive, RGS4 inh inactive, MrgX1 allo act inactive and RGS4 pot inactive.
`CCOc1ccc(N2C(=O)CC(Sc3nc(-c4cccs4)cc(C(F)(F)F)c3C#N)C2=O)cc1` (stereo not given) gave MrgX1 antagonist -7.1*, MrgX1 ag inactive, RGS4 inh inactive, MrgX1 allo act inactive and RGS4 pot inactive.
Screening CCNC(=S)N/N=C(\C)c1ccc2c(c1)OCCO2 returned MrgX1 antagonist -6.5*, MrgX1 ag inactive, RGS4 inh inactive, MrgX1 allo act inactive and RGS4 pot inactive.
O=C1NCC(c2ccccc2)C1C(=O)N/N=C\c1ccc(-c2ccc(Cl)c(Cl)c2)o1 (stereo not given) was read as MrgX1 antagonist inactive, MrgX1 ag inactive, RGS4 inh 9*, MrgX1 allo act inactive and RGS4 pot inactive.
For COc1ccc(-c2nn(-c3ccccc3)cc2/C=C2/SC(=S)N(CCC(=O)O)C2=O)c(C)c1 the results were MrgX1 antagonist inactive, MrgX1 ag inactive, RGS4 inh inactive, MrgX1 allo act inactive and RGS4 pot -7.7*.
Cc1ccc(-c2nc(NC(=O)c3ccc(S(=O)(=O)N(CCC#N)CCC#N)cc3)sc2-c2ccccc2)cc1 was read as MrgX1 antagonist inactive, MrgX1 ag inactive, RGS4 inh inactive, MrgX1 allo act inactive and RGS4 pot inactive.
CCN(CC)S(=O)(=O)c1ccc(Cl)c(NC(=O)COc2ccc(OC)cc2[N+](=O)[O-])c1 was read as MrgX1 antagonist inactive, MrgX1 ag inactive, RGS4 inh inactive, MrgX1 allo act inactive and RGS4 pot inactive.
Cc1cccc(C(=O)OC(C)C(=O)Nc2ccc(S(=O)(=O)N3CCCC3)cc2)c1O (stereo not given) was read as MrgX1 antagonist inactive, MrgX1 ag inactive, RGS4 inh inactive, MrgX1 allo act inactive and RGS4 pot -7.3*.
Screening Cc1ccccc1COc1ccc(/C(O)=C2/C(=O)C(=O)N(CCCn3ccnc3)C2c2ccco2)cc1 (stereo not given) returned MrgX1 antagonist inactive, MrgX1 ag inactive, RGS4 inh inactive, MrgX1 allo act inactive and RGS4 pot inactive.
Screening C/C(=N\NC(=O)c1ccc(Cn2cc(Br)cn2)o1)c1ccc(NC(=O)c2ccoc2C)cc1 returned RGS4 inh inactive and RGS4 pot -9.5*.
`O=C(/C=C1\SC(=O)N(CC(=O)Nc2ccc(Cl)cc2)C1=O)Nc1ccc(F)cc1` gave MrgX1 antagonist inactive, MrgX1 ag inactive, RGS4 inh inactive, MrgX1 allo act inactive and RGS4 pot inactive.
`CC1Oc2ccccc2N(CC(=O)Nc2ccc(F)cc2)C1=O` (stereo not given) gave MrgX1 antagonist inactive, MrgX1 ag inactive, RGS4 inh inactive, MrgX1 allo act inactive and RGS4 pot inactive.
For O=C(CN1C(=O)c2cccnc2Oc2ccc(Cl)cc21)NC1CCCC1 the results were MrgX1 antagonist inactive, MrgX1 ag inactive, RGS4 inh inactive, MrgX1 allo act inactive and RGS4 pot inactive.
CC(=O)CCc1ccc(OCCCCN2CCC(Cc3ccccc3)CC2)cc1 was read as MrgX1 antagonist inactive, MrgX1 ag inactive, RGS4 inh inactive, MrgX1 allo act inactive and RGS4 pot -7.2*.
`COc1ccc(/C=N/Nc2ncnc3sc(C)c(C)c23)cc1` gave MrgX1 antagonist inactive, MrgX1 ag inactive, RGS4 inh inactive, MrgX1 allo act 12* and RGS4 pot inactive.
O=C(N/N=C/c1ccc[nH]1)c1ccc(COc2cccc3cccnc23)cc1 was read as MrgX1 antagonist -7.2*, MrgX1 ag inactive, RGS4 inh inactive, MrgX1 allo act 7.8* and RGS4 pot inactive.
For CCOC(=O)c1sc(N)c(C#N)c1COC(=O)CNC(=O)c1cc(OC)c(OC)c(OC)c1 the results were MrgX1 antagonist -6.6*, MrgX1 ag inactive, RGS4 inh inactive, MrgX1 allo act inactive and RGS4 pot inactive.
